Published values collected from several papers.
Each line is one published result; the experiments were not run side by side. Converted amounts (≈) assume the structure as drawn.

SMILES	organism	test	system	conditions	endpoint	result
CC1(F)CN(C(=O)Cn2c(=O)c(C(=O)NCc3ccc(Cl)cc3)cc3nc(N4CCN(CC(=O)O)C4=O)cnc32)C1	Human betaherpesvirus 5	viral replication, inhibitor	AD169		EC50	1.27 µM
CN(C)c1cc(NC(=O)Cc2cncnc2)c(O)c2c1C[C@H]1C[C@H]3[C@H](N(C)C)C(O)=C(C(N)=O)C(=O)[C@@]3(O)C(O)=C1C2=O	Mycobacterium tuberculosis	microbial growth, broth dilution	H37RV	7 days, pH 7.4	MIC	0.4 µg/mL (≈ 0.675 µM)
O=C(Cn1ccnc1[N+](=O)[O-])NCc1ccccc1	Trypanosoma cruzi	parasite growth, absorbance	MRC5	intracellular, amastigote	IC50	2 to 5 µM
CN1CCN(c2cnc3c(cc(C(=O)NCc4ccc(Cl)cc4)c(=O)n3CC(=O)N3CC(C)(F)C3)n2)C1=O	Human betaherpesvirus 5	viral replication, inhibitor	AD169		EC50	0.13 µM
Cc1ccc(Cn2cc(C(=O)NN)c(=O)c3cc(Oc4ccccc4)ccc32)cc1	Trypanosoma cruzi	parasite growth	MRC5	intracellular, amastigote	EC50	44 µM
CN(C)c1cc(NC(=O)Cc2ncccn2)c(O)c2c1C[C@H]1C[C@H]3[C@H](N(C)C)C(O)=C(C(N)=O)C(=O)[C@@]3(O)C(O)=C1C2=O	Mycobacterium tuberculosis	microbial growth, broth dilution	H37RV	7 days, pH 7.4	MIC	0.8 µg/mL (≈ 1.35 µM)
O=C(Cn1ccnc1[N+](=O)[O-])NCc1ccccc1	Trypanosoma cruzi	parasite growth	MRC5	intracellular, amastigote	EC50	1.6 µM
OC(Cn1cncn1)(Cn1cncn1)c1ccc(F)cc1F	Trypanosoma cruzi	parasite growth, resazurin		24 h, trypomastigote	IC50	23.6 µM
